Assays:
Human betaherpesvirus 5 [1] = assay: Antiviral activity against HCMV using plaque reduction assay; >100 indicates IC50 greater than the noted(highest) concentration tested.; type: functional, organism-based
Summary of the method: (§1)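 HFF cells in 24-well dishes infected with about 100 pfu HCMV (Towne strain) per cm2 cell sheet. After adsorption, drug in growth medium added to duplicate wells at four to eight concentrations. Incubated 7 days at 37 °C, then fixed and stained with crystal violet, and plaques counted microscopically. IC50 from linear regression of % plaque reduction versus log concentration. Means of 2–5 experiments.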

Human alphaherpesvirus 1 [2] = assay: Antiviral activity against HSV-1 using ELISA assay; >100 indicates IC50 greater than the noted (highest) concentration tested.; type: functional, organism-based
Summary of the method: (§2)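 BSC-1 cells seeded at 10000 per well in MEM(E) with 10% calf serum and incubated overnight. Drug added in quadruplicate with HSV-1 (KOS) at 100 pfu/well, then 3 days at 37 °C. Detection used HRP-conjugated rabbit anti-HSV-1 antibody with TMB substrate, read at 450 and 570 nm. IC50 from regression of % absorbance reduction versus log concentration.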

Human betaherpesvirus 5 [3] = assay: Antiviral activity against HCMV using plaque reduction assay; type: functional, organism-based; summary of the method: as §1
Human alphaherpesvirus 1 [4] = assay: Antiviral activity against HSV-1 using ELISA assay; type: functional, organism-based; summary of the method: as §2
[5] = Visual cytotoxicity was scored on HFF cells at time of HCMV plaque enumeration; >100 indicates IC50 greater than the noted (highest) concentration tested.; type: functional, cell-based; details: Homo sapiens
Summary of the method: (§3)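 Stationary HFF cells, not affected by virus, inspected microscopically for cytotoxicity at the time of plaque counting in the 7-day, 37 °C HCMV plaque assay. Drug was in growth medium. IC50 estimated from regression of % inhibition against log concentration.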

KB [6] = assay: Inhibition of KB cell growth was determined; >100 indicates IC50 greater than the noted(highest) concentration tested.; type: functional, cell-based; details: Homo sapiens
Summary of the method: (§4)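 KB cells seeded at 3000-5000 per well and incubated overnight. Compound added in quadruplicate at six to eight concentrations, then 48 h at 37 °C in CO2, covering about two population doublings. Cells fixed in 95% ethanol, stained with 0.1% crystal violet, dye eluted with acidified ethanol, read at 570 nm. IC50 by linear regression against log concentration.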

[7] = Visual cytotoxicity was scored on HFF cells at time of HCMV plaque enumeration; >100 indicates IC50 greater than the noted(highest) concentration tested.; type: functional, cell-based; details: Homo sapiens; summary of the method: as §3
[8] = Visual cytotoxicity was scored on HFF cells at time of HCMV plaque enumeration; type: functional, cell-based; details: Homo sapiens; summary of the method: as §3
KB [9] = assay: Inhibition of KB cell growth was determined; type: functional, cell-based; details: Homo sapiens; summary of the method: as §4
Human betaherpesvirus 5 [10] = assay: Antiviral activity against HCMV using plaque reduction assay; >100 indicates IC50 greater than the noted (highest) concentration tested.; type: functional, organism-based; summary of the method: as §1

SMILES	IC50 (Human betaherpesvirus 5 [1]) [µM]	IC50 (Human alphaherpesvirus 1 [2]) [µM]	IC50 (Human betaherpesvirus 5 [3]) [µM]	IC50 (KB [6]) [µM]	IC50 [5] [µM]	also measured
O[C@@H]1[C@H](O)CO[C@@H]1c1c(Cl)nc2cc(Cl)c(Cl)cn12	> 100	> 100	–	–	–	–
O[C@@H]1[C@H](O)CO[C@@H]1c1c(Cl)nc2cc(Cl)c(Cl)cn12 (stereo in doubt; 15a)	–	–	8	> 100	> 100	IC50 (Human alphaherpesvirus 1 [4]): 24 µM
O[C@@H]1COC(c2c(Cl)nc3ccc(Cl)cn23)[C@@H]1O (single isomer, unassigned)	> 100	> 100	–	> 100	–	IC50 [7]: > 100 µM
O[C@@H]1[C@H](O)CO[C@@H]1c1c(Cl)nc2ccc(Cl)cn12	> 100	> 100	–	> 100	> 100	–

Further lines, with some results ahead:

IC50 (Human betaherpesvirus 5 [1]) [µM]	IC50 (Human alphaherpesvirus 1 [2]) [µM]	IC50 (Human betaherpesvirus 5 [3]) [µM]	IC50 (KB [6]) [µM]	SMILES	IC50 [5] [µM]	also measured
–	–	2.9	–	O[C@@H]1[C@H](O)CO[C@@H]1c1c(Cl)nc2cc(Cl)c(Cl)cn12 (stereo in doubt; 20)	–	IC50 (Human alphaherpesvirus 1 [4]; Human alphaherpesvirus 1): 14 µM; IC50 [8]: 100 µM; IC50 (KB [9]): 68 µM
–	> 100	–	> 100	O[C@@H]1C(c2c(Cl)nc3cc(Cl)c(Cl)cn23)OC[C@@H]1O (some centres not stated)	> 100	IC50 (Human betaherpesvirus 5 [10]): > 100 µM
